According to publication PMC5900965 (Clinical Pharmacology in Drug Development, 2017):
pIC50, pKi: −log10 of the molar value. Values joined by “and” are separate entries in the source; they are usually repeats but may differ in a detail not shown here. Identical values can stand only once.

What was measured:
[1] = Phase 1 study safety and tolerability; format: in vivo, human
CYP3A [2] = target: T1, CYP3A (Homo sapiens, UniProt P08684); test: clinical; conditions: in vivo; for Tmax: Tmax of midazolam, median (range)
T1 sequence (P08684 2-503): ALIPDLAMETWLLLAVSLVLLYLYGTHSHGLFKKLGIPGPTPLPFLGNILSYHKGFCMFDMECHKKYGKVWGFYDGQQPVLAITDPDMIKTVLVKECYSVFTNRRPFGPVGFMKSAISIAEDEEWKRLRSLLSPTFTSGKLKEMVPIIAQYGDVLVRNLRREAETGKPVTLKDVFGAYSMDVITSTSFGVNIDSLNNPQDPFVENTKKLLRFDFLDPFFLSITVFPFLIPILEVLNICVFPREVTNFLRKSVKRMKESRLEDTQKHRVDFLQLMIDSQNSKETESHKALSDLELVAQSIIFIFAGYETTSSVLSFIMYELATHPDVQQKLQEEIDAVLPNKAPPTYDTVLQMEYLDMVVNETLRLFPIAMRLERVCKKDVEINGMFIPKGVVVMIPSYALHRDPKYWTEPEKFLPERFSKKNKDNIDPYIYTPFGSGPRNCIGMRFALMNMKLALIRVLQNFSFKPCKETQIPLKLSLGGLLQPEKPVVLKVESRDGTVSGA

CYP3A [3] = target: T1, CYP3A; test: Reversible inhibition of CYP3A in pooled human liver microsomes; format: in vitro ADME
CYP1A2 [4] = target: T2, CYP1A2 (Homo sapiens, UniProt P05177); test: biochemical; format: in vitro ADME
T2 sequence (P05177 1-516): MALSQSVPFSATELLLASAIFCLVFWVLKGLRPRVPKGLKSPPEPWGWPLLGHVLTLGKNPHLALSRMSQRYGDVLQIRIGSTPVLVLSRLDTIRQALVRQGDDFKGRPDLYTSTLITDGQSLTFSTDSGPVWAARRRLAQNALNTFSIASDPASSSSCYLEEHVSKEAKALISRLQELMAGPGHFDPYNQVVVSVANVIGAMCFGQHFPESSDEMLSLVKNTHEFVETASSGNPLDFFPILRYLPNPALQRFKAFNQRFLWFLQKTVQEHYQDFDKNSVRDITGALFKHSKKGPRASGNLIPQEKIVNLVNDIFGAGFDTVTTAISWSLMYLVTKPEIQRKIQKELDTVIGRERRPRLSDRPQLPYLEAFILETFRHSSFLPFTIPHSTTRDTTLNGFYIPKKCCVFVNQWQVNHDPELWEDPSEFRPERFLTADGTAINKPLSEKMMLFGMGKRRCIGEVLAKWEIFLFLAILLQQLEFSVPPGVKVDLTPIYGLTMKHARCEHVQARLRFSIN

CYP2B6 = target: T3, CYP2B6 (Homo sapiens, UniProt P20813); test: Reversible inhibition of CYP2B6 in pooled human liver microsomes; format: in vitro ADME
T3 sequence (P20813 1-491): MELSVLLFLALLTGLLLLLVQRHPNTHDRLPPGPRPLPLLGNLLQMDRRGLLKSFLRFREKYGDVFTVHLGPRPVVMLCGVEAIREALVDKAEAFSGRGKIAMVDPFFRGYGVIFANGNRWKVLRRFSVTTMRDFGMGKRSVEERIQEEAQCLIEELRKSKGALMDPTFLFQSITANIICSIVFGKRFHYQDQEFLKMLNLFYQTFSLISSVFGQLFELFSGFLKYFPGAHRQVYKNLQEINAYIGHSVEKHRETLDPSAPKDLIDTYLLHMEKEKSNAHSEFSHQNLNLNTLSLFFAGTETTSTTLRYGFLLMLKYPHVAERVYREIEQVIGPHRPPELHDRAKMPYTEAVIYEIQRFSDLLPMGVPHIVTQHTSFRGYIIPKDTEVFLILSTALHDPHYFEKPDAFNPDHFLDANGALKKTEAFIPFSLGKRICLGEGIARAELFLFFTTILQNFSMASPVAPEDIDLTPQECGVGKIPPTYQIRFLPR

CYP2C8 = target: T4, CYP2C8 (Homo sapiens, UniProt P10632); test: Reversible inhibition of CYP2C8 in pooled human liver microsomes; format: in vitro ADME
T4 sequence (P10632 1-490): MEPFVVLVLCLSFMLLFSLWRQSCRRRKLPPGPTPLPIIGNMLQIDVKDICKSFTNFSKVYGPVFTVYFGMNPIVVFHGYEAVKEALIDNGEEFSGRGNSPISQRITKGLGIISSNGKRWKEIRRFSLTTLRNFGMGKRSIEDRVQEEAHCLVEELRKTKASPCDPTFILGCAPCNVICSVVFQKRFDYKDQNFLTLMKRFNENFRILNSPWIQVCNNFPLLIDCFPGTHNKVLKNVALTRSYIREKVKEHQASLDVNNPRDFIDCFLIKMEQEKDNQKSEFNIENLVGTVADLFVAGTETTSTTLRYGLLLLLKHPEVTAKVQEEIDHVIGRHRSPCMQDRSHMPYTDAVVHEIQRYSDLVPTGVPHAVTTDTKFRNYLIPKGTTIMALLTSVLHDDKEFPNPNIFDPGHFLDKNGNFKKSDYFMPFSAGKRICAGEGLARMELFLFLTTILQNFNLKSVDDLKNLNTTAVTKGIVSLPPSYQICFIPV

CYP2C9 = CYP2C9 (Homo sapiens, UniProt P11712); test: Reversible inhibition of CYP2C9 in pooled human liver microsomes; format: in vitro ADME
Sequence of CYP2C9 (P11712 whole entry): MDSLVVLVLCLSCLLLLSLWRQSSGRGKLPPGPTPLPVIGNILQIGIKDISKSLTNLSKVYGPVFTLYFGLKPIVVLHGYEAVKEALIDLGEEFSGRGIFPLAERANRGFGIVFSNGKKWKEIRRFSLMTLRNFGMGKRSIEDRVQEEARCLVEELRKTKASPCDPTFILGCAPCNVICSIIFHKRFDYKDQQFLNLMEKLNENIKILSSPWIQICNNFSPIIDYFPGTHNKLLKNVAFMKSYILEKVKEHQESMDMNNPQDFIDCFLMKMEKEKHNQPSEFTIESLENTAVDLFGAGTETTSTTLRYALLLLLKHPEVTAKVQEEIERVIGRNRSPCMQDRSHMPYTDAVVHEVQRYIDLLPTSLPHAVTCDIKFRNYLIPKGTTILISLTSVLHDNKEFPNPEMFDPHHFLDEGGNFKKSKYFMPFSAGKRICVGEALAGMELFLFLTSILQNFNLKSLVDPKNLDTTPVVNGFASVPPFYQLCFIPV

CYP2C19 = CYP2C19 (Homo sapiens, UniProt P33261); test: Reversible inhibition of CYP2C19 in pooled human liver microsomes; format: in vitro ADME
Sequence of CYP2C19 (P33261 whole entry): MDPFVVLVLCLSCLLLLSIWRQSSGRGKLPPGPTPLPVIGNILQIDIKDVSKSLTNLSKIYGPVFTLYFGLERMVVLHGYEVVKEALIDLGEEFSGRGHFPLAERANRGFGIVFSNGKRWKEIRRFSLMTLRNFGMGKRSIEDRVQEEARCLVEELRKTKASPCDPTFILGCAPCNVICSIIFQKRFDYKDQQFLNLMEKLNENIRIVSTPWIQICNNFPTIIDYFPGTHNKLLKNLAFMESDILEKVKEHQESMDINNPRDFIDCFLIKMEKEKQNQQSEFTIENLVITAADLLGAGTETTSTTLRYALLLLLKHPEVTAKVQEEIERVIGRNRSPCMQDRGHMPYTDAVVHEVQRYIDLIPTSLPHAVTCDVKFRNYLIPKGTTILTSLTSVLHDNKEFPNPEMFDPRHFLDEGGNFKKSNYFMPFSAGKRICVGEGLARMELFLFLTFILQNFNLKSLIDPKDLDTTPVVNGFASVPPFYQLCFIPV

CYP2D6 [5] = target: T5, CYP2D6 (Homo sapiens, UniProt P10635); test: Reversible inhibition of CYP2D6 in pooled human liver microsomes; format: in vitro ADME
T5 sequence (P10635 whole entry): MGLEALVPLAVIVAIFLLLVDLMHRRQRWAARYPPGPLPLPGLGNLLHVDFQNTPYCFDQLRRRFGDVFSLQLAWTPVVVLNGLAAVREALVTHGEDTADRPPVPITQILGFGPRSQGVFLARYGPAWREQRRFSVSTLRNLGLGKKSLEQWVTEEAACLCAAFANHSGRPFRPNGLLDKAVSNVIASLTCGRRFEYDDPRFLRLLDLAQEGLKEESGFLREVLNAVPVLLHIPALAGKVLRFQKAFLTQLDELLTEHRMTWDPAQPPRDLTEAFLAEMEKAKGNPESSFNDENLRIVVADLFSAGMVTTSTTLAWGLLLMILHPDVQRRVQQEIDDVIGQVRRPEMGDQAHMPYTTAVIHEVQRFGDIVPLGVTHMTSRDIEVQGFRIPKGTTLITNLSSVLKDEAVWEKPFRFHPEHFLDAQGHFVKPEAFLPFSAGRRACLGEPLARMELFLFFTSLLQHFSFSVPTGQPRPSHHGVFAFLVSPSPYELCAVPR

CYP3A4/5 = test: Time-dependent inhibition of CYP3A in pooled human liver microsomes; format: in vitro ADME
CYP2D6 [6] = target: T5, CYP2D6; test: Time-dependent inhibition of CYP2D6 in pooled human liver microsomes; format: in vitro ADME
CYP3A4 mRNA = test: Induction of CYP3A mRNA in cryopreserved human hepatocytes; format: in vitro ADME; conditions: for Estimated Emax (Fold Induction): highest fold induction observed
CYP3A4 = test: Induction of CYP3A4 enzyme activity in cryopreserved human hepatocytes; format: in vitro ADME; conditions: 72 hours, positive defined as ≥2‐fold
Method in brief: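 Cryopreserved human hepatocytes from several lots, in collagen-coated wells, were exposed for 72 h to test compound (0.5–100 or 0.5–60 μM), vehicle, or rifampin (25 or 10 μM). After washing, testosterone (250 μM) or midazolam (30 μM) was added. 6β-Hydroxytestosterone was measured by HPLC-UV and 1′-hydroxymidazolam by LC-MS/MS. A ≥2-fold rise counted as positive. EC50 and Emax were fitted to the concentration–fold-induction curves.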

CYP1A2 [7] = format: in vitro ADME; conditions: human hepatocytes, 72 hours; data not shown
[8] = Clinical plasma exposure after oral PF-04171327; format: in vivo, human; conditions: 25‐mg steady‐state administration of PF‐04171327
[9] = tested on: CYP2C8, CYP2C9, CYP2D6 and CYP3A (range over these CYPs); test: Reversible CYP inhibition panel in human liver microsomes; format: in vitro ADME; conditions: pooled human liver microsomes
[10] = at 0.76 mg/mL microsomal protein; ref data on file; cited from earlier work
[11] = cited from earlier work
[12] = 10 and 25 mg; patients with RA; week 8; cited from earlier work

Cc1ncc2n1-c1ccc(Cl)cc1C(c1ccccc1F)=NC2 [Midazolam, midazolam]
Treatment‐emergent AEs ([1]; midazolam 2 mg only, 12 healthy volunteers): No TEAEs were reported
AUC(0-inf) (CYP3A [2]): 0.0203 µg·h/mL
AUC(0-t) (CYP3A [2]): 0.0198 µg·h/mL
Cmax (CYP3A [2]): 7.2 ng/mL
half-life (CYP3A [2]): 3.34 h
Tmax (CYP3A [2]): ~0.5 h
AUC(0-inf) (CYP3A [2]; po, 2 mg): 0.0212 µg·h/mL
AUC(0-t) (CYP3A [2]; po, 2 mg): 0.0205 µg·h/mL
Cmax (CYP3A [2]; po, 2 mg): 8.03 ng/mL
half-life (CYP3A [2]; po, 2 mg): 3.87 h
Tmax (CYP3A [2]; po, 2 mg): ~0.5 h

Cc1ncccc1NC(=O)c1ccc2c(c1)CC[C@@H]1C[C@@](O)(C(F)(F)F)CC[C@@]21Cc1ccccc1 [PF‐00251802, dagrocorat]
pIC50 (CYP3A [3]; probe felodipine (oxidation)): 5.89
pIC50 (CYP3A [3]; probe midazolam (1′-hydroxylation)): 5.34
pIC50 (CYP3A [3]; probe testosterone (6β-hydroxylation)): 6.00
pIC50 (CYP1A2 [4]): < 4.52
pIC50 (CYP2B6): < 4.52
pIC50 (CYP2C8): 6.32
pIC50 (CYP2C9): 5.74
pIC50 (CYP2C19): < 4.52
pIC50 (CYP2D6 [5]): 6.24
Concentrations at which time‐dependent inhibition of CYP3A was shown (CYP3A4/5; midazolam as marker substrate): ≥ 0.08 µM
kinact/KI (CYP3A4/5; midazolam, slope of kobs versus [I] curve): 1200 M⁻¹ s⁻¹
pKi (CYP2D6 [6]): 6.24
kinact/KI (CYP2D6 [6]; dextromethorphan): 367 M⁻¹ s⁻¹
Concentrations at which time‐dependent inhibition of CYP2D6 was shown (CYP2D6 [6]; dextromethorphan as probe substrate): ≥ 0.6 µM
Estimated Emax (Fold Induction) (CYP3A4 mRNA; Lot 1, expt 1): 13 Fold Induction
Estimated Emax (Fold Induction) (CYP3A4 mRNA; Lot 1, expt 2): 4.7 Fold Induction
Estimated Emax (Fold Induction) (CYP3A4 mRNA; Lot 2, expt 1): 40 Fold Induction
Estimated Emax (Fold Induction) (CYP3A4 mRNA; Lot 2, expt 2): 22 Fold Induction
Induction of CYP3A4 mRNA (CYP3A4 mRNA; all lots tested, positive defined as ≥4‐fold induction based on mRNA): Induction of CYP3A4 mRNA was observed
Induction of CYP3A4 enzyme activity (CYP3A4): not observed
Induction of CYP1A2 enzyme activity (CYP1A2 [7]): No induction
Unbound Cmax [8]: approximately 2.1 ng/mL and ~4.2 nM
pIC50 [9]: 5.34 to 6.32
Fraction unbound in microsomes [10]: approximately 0.22
Estimated total Cmax ([11]; 25‐mg steady‐state administration of PF‐04171327, ref Miyoshi et al 11, Weatherley et al 22, unpublished data): approximately 300 ng/mL
Time to achieve apparent steady‐state concentrations ([11]; multiple‐dose study of PF‐04171327 in healthy volunteers): 12 days
Cmax ([11]; read-out: Estimated total Cmax, 25‐mg steady‐state administration of PF‐04171327, ref Miyoshi et al 11, Weatherley et al 22, unpublished data): ~0.61 µM

Cc1ncccc1NC(=O)c1ccc2c(c1)CC[C@@H]1C[C@@](OP(=O)(O)O)(C(F)(F)F)CC[C@@]21Cc1ccccc1 [PF‐04171327, fosdagrocorat]
SAEs or deaths ([1]; coadministration of PF‐04171327 and midazolam): No SAEs or deaths were reported
Detection in systemic circulation ([11]; single or multiple ascending‐dose phase 1 studies, lower limit of quantification 0.5 ng/mL, ref Pfizer, unpublished data): not detected
Efficacy in improving signs and symptoms of RA [12]: superior efficacy relative to placebo and comparable efficacy relative to prednisone
